SIAE primary: blocks human sialic acid acetylesterase | Q9HAT2 | SIAE FP-Rh probe binding, fluorescence polarization | inhibition, % at 9.66 µM | 370,000 tested, 0.69% active | AID 1053197;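 active means inhibition above a cutoff: mean of compounds within the control limits plus 3 SD of those, cut at about 17% in these data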;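 further: 0% = plate median of compound wells and 100% = probe without SIAE protein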
PRMT1 inh: blocks human protein arginine methyltransferase 1; recombinant PRMT1, activity-based probe fluorescence polarization; 370,000 tested, 1.3% active; inhibition, % at 2.79 µM; Q99873;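 active means inhibition above about 21% made by adding two undisclosed values, limit read from the data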
Target sequence (Q99873 whole entry, looked up): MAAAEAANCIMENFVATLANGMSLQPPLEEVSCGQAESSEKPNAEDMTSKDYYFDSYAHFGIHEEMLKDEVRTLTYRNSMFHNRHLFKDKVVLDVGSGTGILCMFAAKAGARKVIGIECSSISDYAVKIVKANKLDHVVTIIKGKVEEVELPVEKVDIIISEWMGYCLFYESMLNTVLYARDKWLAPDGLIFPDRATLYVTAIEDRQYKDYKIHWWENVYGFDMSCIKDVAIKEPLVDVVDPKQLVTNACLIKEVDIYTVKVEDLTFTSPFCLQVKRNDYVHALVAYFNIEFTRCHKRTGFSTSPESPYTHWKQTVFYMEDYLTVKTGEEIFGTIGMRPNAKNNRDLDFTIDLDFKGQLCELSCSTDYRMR
MBD2 DNA inh: blocks human MBD2 binding to methylated DNA; TR-FRET, MBD2 binding to methylated oligonucleotide; inhibition, % at 4.4 µM; 370,000 tested, 0.31% active; in the data active means inhibition above about 13%
UHRF1 MBD2 ctr: UHRF1 methyl-DNA binding inhibition; Q96T88; UHRF1 binding to methylated oligo, TR-FRET; inhibition, % at 4.4 µM; 370,000 tested, 0.75% active; AID 687016; in the data active means inhibition above about 21%;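 further: UHRF1 SRA domain binding a hemimethylated CpG hairpin DNA probe; 0% = median of test compound wells and 100% = reference inhibitor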
TDP2 absorb: blocks human TDP2 phosphodiesterase activity | recombinant TDP2, T5PNP hydrolysis, p-nitrophenol absorbance 415 nm | O95551 | AID 720702 | inhibition, % at 12.8 µM | 370,000 tested, 0.34% active;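 active means inhibition above the mean of all tested compounds plus 3 SD, set per campaign, cut at about 25% in these data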;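 further: 0% = DMSO with enzyme and 100% = buffer with substrate but no TDP2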
Target sequence (O95551 whole entry, looked up): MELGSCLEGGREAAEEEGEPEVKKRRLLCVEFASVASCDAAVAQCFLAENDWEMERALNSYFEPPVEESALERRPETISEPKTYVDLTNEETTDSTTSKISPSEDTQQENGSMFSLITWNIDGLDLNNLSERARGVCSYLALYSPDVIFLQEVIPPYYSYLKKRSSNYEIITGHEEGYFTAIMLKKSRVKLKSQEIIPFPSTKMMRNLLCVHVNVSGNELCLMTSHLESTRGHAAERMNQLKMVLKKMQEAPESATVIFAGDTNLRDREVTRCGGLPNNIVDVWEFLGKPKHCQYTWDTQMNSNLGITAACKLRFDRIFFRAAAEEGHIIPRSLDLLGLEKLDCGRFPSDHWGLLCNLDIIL
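Assay system: recombinant human TDP2 / Reagent: T5PNP substrate at 5 mM, a TopII-DNA adduct mimic / Measured by: epi absorbance from released p-nitrophenol / Evaluation: % inhibition relative to enzyme-containing and enzyme-free wells / Control set: enzyme-free and DMSO wells / Replicates: each compound tested once, singlicate / Schedule: enzyme reaction with compound for 2 h at 37 °C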
LEDGF integ inh: blocks HIV-1 LEDGF/p75-dependent DNA integration. 370,000 tested, 0.64% active. inhibition, % at 3.7 µM. TR-FRET IN-LEDGF/p75 DNA integration, Eu/Cy5;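 active means inhibition above the screen-wide mean plus 3 SD, cut at about 13% in these data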;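 further: signal is the Cy5 over europium emission ratio at 671 and 618 nm; 0% = plate median of compound wells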
PRMT1 confirm: confirmation of human PRMT1 inhibitors; shares compounds with PRMT1 inh; recombinant His-PRMT1, activity-based probe fluorescence polarization; inhibition, % at 2.79 µM; 3,300 tested, 42% active;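 active means mean inhibition across replicates above the hit cutoff derived for the earlier primary screen, cut at about 22% in these data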
UHRF1 ctr MBD2: counter-screen for MBD2 inhibitors: human UHRF1 methylated DNA binding inhibitors | AID 720530 | shares compounds with MBD2 DNA inh | UHRF1 binding to methylated oligonucleotide, TR-FRET | inhibition, % at 4.4 µM | 1,000 tested, 25% active; in the data active means inhibition above about 21%;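 further: UHRF1 SRA domain binding a labeled hemimethylated CpG hairpin DNA; 0% = vehicle only and 100% = reference inhibitor with vehicle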
MBD2 confirm: MBD2-DBD methyl-DNA binding inhibition, TR-FRET confirmation. 1,000 tested, 26% active. shares compounds with MBD2 DNA inh. TR-FRET MBD2-DBD binding to methylated oligonucleotide. inhibition, % at 4.4 µM
TDP2 confirm: human TDP2 inhibition, confirmation; shares compounds with TDP2 absorb; recombinant human TDP2, absorbance read-out; inhibition, % at 12.8 µM; 1,100 tested, 22% active; AID 743263; in the data active means inhibition above about 25%;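 further: 0% = vehicle with enzyme and 100% = no enzyme buffer only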
IN multimer up: counter-screen for LEDGF/p75 integration inhibitors: HIV-1 integrase multimerization activators; shares compounds with LEDGF integ inh; TR-FRET HIV-1 integrase multimerization, biochemical; activation, % at 7.7 µM; 2,000 tested, 17% active; in the data active means activation above about 8.9%
TRFRET interf: counter-screen for LEDGF/p75 integration inhibitors: TR-FRET optical interference. shares compounds with LEDGF integ inh. TR-FRET optical interference counterscreen, HIV-1 IN multimerization. 2,000 tested, under 10 active. inhibition, % at 7.7 µM;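 active means inhibition above the mean over all tested compounds plus 3 SD, which no compound reached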;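 further: 0% = integrase with antibodies and DMSO and 100% = antibodies without integrase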
IN-LEDGF confirm: confirmation of HIV-1 LEDGF/p75-dependent integration inhibitors; shares compounds with LEDGF integ inh; inhibition, % at 3.7 µM; TR-FRET LEDGF/p75-dependent HIV-1 integration, biochemical; 2,000 tested, 36% active; AID 1053136
* marks the source's active call; other numbers are inactive results. This is a sample that favours compounds with a hit; in the whole collection about 3.3% have one here. Unless noted, no stated cut-off is given here; in the data, active means inhibition above about 14%; inactive means the rest.

What do the screens show for `COc1cc(C=C2C(=O)C=CC2=O)ccc1O`?
SIAE primary: 9.2; PRMT1 inh: 91.0*; MBD2 DNA inh: 102.3*; UHRF1 MBD2 ctr: 96.7*; TDP2 absorb: 8.5; LEDGF integ inh: 92.9*; PRMT1 confirm: 100.0*; IN multimer up: 7.3; TRFRET interf: -36.7; IN-LEDGF confirm: 24.1*

What do the screens show for `O=C(/C=C/c1ccco1)Nc1cccc(C(=O)Nc2ccccc2C(=O)O)c1`?
SIAE primary: -64.1; PRMT1 inh: 25.9*; MBD2 DNA inh: 12.4; UHRF1 MBD2 ctr: 36.6*; TDP2 absorb: 27.8*; LEDGF integ inh: 18.5*; PRMT1 confirm: 46.0*; TDP2 confirm: 12.5; IN multimer up: 3.3; TRFRET interf: -16.5; IN-LEDGF confirm: 12.7

How did O=C(CCCN1C(=O)/C(=C\c2cccs2)SC1=S)Nc1ccc(O)cc1C(=O)O do in these assays?
SIAE primary: -3.1; PRMT1 inh: 2.2; MBD2 DNA inh: -0.3; UHRF1 MBD2 ctr: -4.9; TDP2 absorb: -12.4; LEDGF integ inh: 6.0

Results for CCOC(=O)[C@@]12CCC3=C1N(CCC3)C(=O)[C@H](CC(=O)NCc1ccccc1)C2 ?
SIAE primary: -3.9; PRMT1 inh: -5.1; MBD2 DNA inh: 2.0; UHRF1 MBD2 ctr: 2.9; TDP2 absorb: 6.4; LEDGF integ inh: 3.1

What do the screens show for `COc1ccc(OC)c(-c2csc(NC(=O)Cc3ccc(F)cc3)n2)c1`?
SIAE primary: -7.3; PRMT1 inh: -1.3; MBD2 DNA inh: 1.7; UHRF1 MBD2 ctr: 0.1; TDP2 absorb: -2.1; LEDGF integ inh: 4.3

What do the screens show for `O=C(Nc1nc(-c2ccco2)c(-c2ccco2)s1)C1CCC1`?
SIAE primary: 1.8; PRMT1 inh: 35.4*; MBD2 DNA inh: 4.0; UHRF1 MBD2 ctr: 7.1; TDP2 absorb: 7.1; LEDGF integ inh: 17.1*; PRMT1 confirm: 18.9; IN multimer up: 1.8; TRFRET interf: -9.2; IN-LEDGF confirm: 20.9*

How did CCOC(=O)[C@@]12CN(C(=O)OC(C)(C)C)CC=C1N(Cc1ccc(OC)cc1)C(=O)[C@H]2CC(=O)N1CCCC1 do in these assays?
SIAE primary: -4.9; PRMT1 inh: 4.8; MBD2 DNA inh: 0.5; UHRF1 MBD2 ctr: 1.9; TDP2 absorb: 2.8; LEDGF integ inh: -3.0

Results for Nc1ccc(Nc2ccccc2)c(S(=O)(=O)O)c1 ?
SIAE primary: 10.2; PRMT1 inh: 37.1*; MBD2 DNA inh: 2.1; UHRF1 MBD2 ctr: 19.5; TDP2 absorb: -5.8; LEDGF integ inh: 18.7*; PRMT1 confirm: 13.1; IN multimer up: 10.5*; TRFRET interf: -52.8; IN-LEDGF confirm: 10.7

Results for COC(=O)[C@]12C[C@H](CC(=O)NCc3ccc(C)o3)C(=O)N(Cc3ccc(Cl)cc3Cl)C1=C[C@H](C(C)(C)C)O[C@@H]2C ?
SIAE primary: -7.5; PRMT1 inh: 4.3; MBD2 DNA inh: -2.1; UHRF1 MBD2 ctr: -1.2; TDP2 absorb: -7.0; LEDGF integ inh: -0.6

What do the screens show for `C[C@H]1[C@@H](N(C)C)CC[C@@]23CCCN2C(=O)CCC[C@@H]13`?
SIAE primary: 3.4; PRMT1 inh: -2.3; MBD2 DNA inh: -1.6; UHRF1 MBD2 ctr: -1.9; TDP2 absorb: 0.5; LEDGF integ inh: -0.5

What do the screens show for `O=C(Nc1ccc(S(=O)(=O)NC2=NCCCCC2)cc1)c1ccc([N+](=O)[O-])s1`?
SIAE primary: 7.5; PRMT1 inh: 4.8; MBD2 DNA inh: 0.5; UHRF1 MBD2 ctr: -1.7; TDP2 absorb: 13.2; LEDGF integ inh: -2.2

What do the screens show for `COC(=O)Nc1nnc(-c2ccco2)s1`?
SIAE primary: 7.3; PRMT1 inh: 0.8; MBD2 DNA inh: -1.2; UHRF1 MBD2 ctr: -0.1; TDP2 absorb: 2.9; LEDGF integ inh: -1.0

How did Cc1ccc(C)n1C(CC(=O)O)c1ccc(C#N)cc1 (stereo not drawn) do in these assays?
SIAE primary: -2.2; PRMT1 inh: 27.0*; MBD2 DNA inh: 27.1*; UHRF1 MBD2 ctr: 94.6*; TDP2 absorb: -3.7; LEDGF integ inh: 47.5*; PRMT1 confirm: -0.2; UHRF1 ctr MBD2: 11.1; MBD2 confirm: 4.6; IN multimer up: 1.6; TRFRET interf: -5.6; IN-LEDGF confirm: 12.8

How did COc1ccc(CCNC2CC(=O)N(N(C)C)C2=O)cc1OC (stereo not drawn) do in these assays?
SIAE primary: 5.8; PRMT1 inh: 2.3; MBD2 DNA inh: -1.0; UHRF1 MBD2 ctr: -3.0; TDP2 absorb: 1.6; LEDGF integ inh: -1.4

What do the screens show for `O=C(COC(=O)c1ccc([N+](=O)[O-])s1)NC(=O)NCc1ccccc1`?
SIAE primary: -2.7; PRMT1 inh: -1.0; MBD2 DNA inh: -1.0; UHRF1 MBD2 ctr: -0.4; TDP2 absorb: 21.4; LEDGF integ inh: 0.3

How did COc1cc(/C=C2\N=C(c3ccccc3)NNC2=O)cc(OC)c1OC do in these assays?
SIAE primary: 1.4; PRMT1 inh: -1.1; MBD2 DNA inh: -6.7; UHRF1 MBD2 ctr: -7.1; TDP2 absorb: 4.5; LEDGF integ inh: 2.9

Results for CCOC(=O)C(C(C)=O)c1c(Br)c(O)c(O)c2c(C(=O)c3ccc(C)cc3)coc12 (stereo not drawn) ?
SIAE primary: -3.6; PRMT1 inh: 40.5*; MBD2 DNA inh: -5.4; UHRF1 MBD2 ctr: -0.8; TDP2 absorb: -2.7; LEDGF integ inh: 26.1*; PRMT1 confirm: 17.9; IN multimer up: -2.3; TRFRET interf: 11.8; IN-LEDGF confirm: 14.3*

High-throughput results deposited in PubChem BioAssay by The Scripps Research Institute Molecular Screening Center.
